Source: ChEMBL document CHEMBL3867488 (ACS Med Chem Lett, 2016)

Legend:
[1] = Effect on plasma triglyceride level in cynomolgus monkey at 10 mg/kg, po qd administered via gavage for 14 days measured after 24 hrs of last-dose relative to base line; type: ADME, organism-based, Macaca fascicularis; settings: in vivo
Method in brief: (§1)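 Cynomolgus monkeys dosed daily for 14 days. On day 14, plasma drug concentration was taken 5 h post-dose. Plasma triglycerides were expressed as % elevation over baseline, with significance tested by ANOVA (p < 0.05).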

Macaca fascicularis = species on record: Macaca fascicularis; assay: Agonist activity at LXR-beta in cynomolgus monkey whole blood assessed as ABCA1 gene induction by measuring ABCA1 mRNA level after 4 hrs by SYBR-Green dye-based Q-PCR analysis relative to control; type: tissue-based
Cynomolgus monkey [2] = assay: In vivo agonist activity at LXR-beta in cynomolgus monkey assessed as induction of ABCG1 gene at 10 mg/kg/day, po qd administered via gavage for 14 days; type: functional, Macaca fascicularis
Method in brief: (§2)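 Cynomolgus monkeys dosed daily for 14 days. ABCG1 mRNA induction measured in blood cells on day 14 and expressed as fold change. Plasma drug concentration taken about 5 h post-dose. Plasma triglycerides also measured against baseline, with significance by ANOVA.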

[3] = Plasma concentration in cynomolgus monkey at 10 mg/kg, po qd administered via gavage for 14 days measured after 5 hrs of last-dose by LC/MS/MS analysis; type: ADME, organism-based, Macaca fascicularis; method in brief: as §1
Albumin = Albumin (Homo sapiens, UniProt P02768); assay: Binding affinity to human serum albumin at 1 uM measured after 4 hrs by equilibrium dialysis method relative to control; type: ADME; settings: isolated protein, 4 h, 1 µM
[4] = target: T1, Oxysterols receptor LXR-alpha (Homo sapiens, UniProt Q13133); assay: Agonist activity at human LXR-alpha expressed in African green monkey CV1 cells measured after 18 to 20 hrs by luciferase reporter gene assay relative to pan agonist 1-(2,4-difluorobenzyl)-2-oxo-6-(4-phenoxyphenyl)-4-(trifluoromethyl)-1,2-dihydropyridine-3-carbonitrile; type: cell-based; settings: CV-1, human; read-out: Efficacy
T1 sequence (Q13133 whole entry): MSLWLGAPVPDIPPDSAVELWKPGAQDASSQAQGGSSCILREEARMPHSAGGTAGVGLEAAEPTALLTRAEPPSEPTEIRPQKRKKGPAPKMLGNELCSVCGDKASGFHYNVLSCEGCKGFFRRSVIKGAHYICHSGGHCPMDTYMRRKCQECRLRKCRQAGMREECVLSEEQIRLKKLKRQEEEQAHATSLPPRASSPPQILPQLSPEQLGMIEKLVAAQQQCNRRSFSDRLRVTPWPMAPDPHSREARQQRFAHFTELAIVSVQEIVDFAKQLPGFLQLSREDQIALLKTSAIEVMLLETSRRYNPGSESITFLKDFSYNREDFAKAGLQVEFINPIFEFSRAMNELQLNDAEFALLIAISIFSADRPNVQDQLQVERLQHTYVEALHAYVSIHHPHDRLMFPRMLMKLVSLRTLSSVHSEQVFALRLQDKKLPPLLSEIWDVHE

[5] = Agonist activity at LXR-beta in cynomolgus monkey whole blood assessed as ABCA1 gene induction by measuring ABCA1 mRNA level after 4 hrs by SYBR-Green dye-based Q-PCR analysis; type: tissue-based; settings: Macaca fascicularis
[6] = target: Alpha-1-acid glycoprotein 1 (Homo sapiens, UniProt P02763); assay: Binding affinity to human alpha-1-AGP at 1 uM measured after 4 hrs by equilibrium dialysis method relative to control; type: ADME; settings: isolated protein, 4 h, 1 µM
[7] = target: T2, Oxysterols receptor LXR-beta (Homo sapiens) (UniProt P55055); assay: Agonist activity at LXR-beta in human HeLa cells assessed as induction of ABCA1 by beta-galactosidase/luciferase reporter gene assay relative to control; type: cell-based
T2 sequence (whole entry): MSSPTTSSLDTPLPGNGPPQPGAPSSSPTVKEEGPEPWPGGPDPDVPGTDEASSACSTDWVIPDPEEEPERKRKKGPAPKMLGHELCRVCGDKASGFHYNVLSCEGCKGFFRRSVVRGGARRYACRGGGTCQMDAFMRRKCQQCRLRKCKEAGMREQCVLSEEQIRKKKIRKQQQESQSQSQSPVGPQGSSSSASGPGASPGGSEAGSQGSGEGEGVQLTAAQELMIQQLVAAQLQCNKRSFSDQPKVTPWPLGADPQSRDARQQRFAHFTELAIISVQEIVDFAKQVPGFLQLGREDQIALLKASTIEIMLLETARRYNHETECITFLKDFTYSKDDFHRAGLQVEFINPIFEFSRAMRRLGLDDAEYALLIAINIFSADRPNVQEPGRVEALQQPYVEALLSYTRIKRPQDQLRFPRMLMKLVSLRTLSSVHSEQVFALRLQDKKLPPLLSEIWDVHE
Method in brief: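 HeLa cells carrying endogenous LXRα and LXRβ receptors, transfected with an ABCA1 LXREx3 reporter construct; agonist-driven reporter induction measured.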

[8] = target: T2, Oxysterols receptor LXR-beta (Homo sapiens); assay: Agonist activity at human LXR-beta expressed in African green monkey CV1 cells measured after 18 to 20 hrs by luciferase reporter gene assay relative to pan agonist 1-(2,4-difluorobenzyl)-2-oxo-6-(4-phenoxyphenyl)-4-(trifluoromethyl)-1,2-dihydropyridine-3-carbonitrile; type: cell-based; settings: CV-1
Cynomolgus monkey [9] = assay: In vivo agonist activity at LXR-beta in cynomolgus monkey assessed as ABCG1 gene induction by measuring total RNA level at 3 mg/kg, po qd administered via gavage for 14 days measured after 5 to 6 hrs of last-dose relative to control; type: functional, Macaca fascicularis; method in brief: as §2
[10] = target: T3, Nuclear receptor subfamily 1 group I member 2 (Homo sapiens, UniProt O75469); assay: Agonist activity at human PXR expressed in human HepG2 cells assessed as induction of CYP3A4 measured after 24 hrs by AlamarBlue dye-based luciferase reporter gene assay relative to control; type: cell-based; settings: hepg2, 24 h
T3 sequence (O75469 whole entry): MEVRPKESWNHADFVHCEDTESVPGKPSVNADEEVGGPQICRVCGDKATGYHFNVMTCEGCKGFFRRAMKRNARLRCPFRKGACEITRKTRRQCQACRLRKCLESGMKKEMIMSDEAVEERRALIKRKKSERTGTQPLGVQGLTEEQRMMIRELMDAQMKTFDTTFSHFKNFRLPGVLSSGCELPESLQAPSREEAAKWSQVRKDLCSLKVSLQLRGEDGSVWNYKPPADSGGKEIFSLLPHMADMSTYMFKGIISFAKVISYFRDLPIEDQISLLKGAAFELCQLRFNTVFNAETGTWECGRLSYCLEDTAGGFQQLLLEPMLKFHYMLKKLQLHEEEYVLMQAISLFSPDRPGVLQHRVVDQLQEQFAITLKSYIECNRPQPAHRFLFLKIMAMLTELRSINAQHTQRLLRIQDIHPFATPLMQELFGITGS

[11] = target: T2, Oxysterols receptor LXR-beta (Homo sapiens); assay: Agonist activity at LXR-beta in human whole blood assessed as ABCA1 gene induction by measuring ABCA1 mRNA level after 4 hrs by SYBR-Green dye-based Q-PCR analysis relative to pan agonist 2-(4-(5-(5-cyano-1-(2,4-difluorobenzyl)-6-oxo-4-(trifluoromethyl)-1,6-dihydropyridin-2-yl)thiophen-2-yl)-3-methylphenyl)acetic acid; type: tissue-based
Cynomolgus monkey [12] = assay: In vivo agonist activity at LXR-beta in cynomolgus monkey assessed as ABCG1 gene induction by measuring total RNA level at 1 mg/kg, po qd administered via gavage for 14 days measured after 5 to 6 hrs of last-dose relative to control; type: functional, Macaca fascicularis; method in brief: as §2
[13] = Plasma concentration in cynomolgus monkey at 3 mg/kg, po qd administered via gavage for 14 days measured after 5 hrs of last-dose by LC/MS/MS analysis; type: ADME, organism-based, Macaca fascicularis; method in brief: as §1
[14] = Plasma concentration in cynomolgus monkey at 1 mg/kg, po qd administered via gavage for 14 days measured after 5 hrs of last-dose by LC/MS/MS analysis; type: ADME, organism-based, Macaca fascicularis; method in brief: as §1
[15] = Effect on plasma triglyceride level in cynomolgus monkey at 3 mg/kg, po qd administered via gavage for 14 days measured after 24 hrs of last-dose relative to base line; type: ADME, organism-based, Macaca fascicularis; settings: in vivo; method in brief: as §1
[16] = Apparent elimination half life in iv dosed cynomolgus monkey; type: ADME, organism-based, Macaca fascicularis; settings: in vivo
[17] = Effect on plasma triglyceride level in cynomolgus monkey at 1 mg/kg, po qd administered via gavage for 14 days measured after 24 hrs of last-dose relative to base line; type: ADME, organism-based, Macaca fascicularis; settings: in vivo; method in brief: as §1
[18] = target: T3, Nuclear receptor subfamily 1 group I member 2; assay: Agonist activity at human PXR expressed in human HepG2 cells assessed as induction of CYP3A4 measured after 24 hrs by AlamarBlue dye-based luciferase reporter gene assay; type: cell-based

Sequence of Albumin (P02768 whole entry): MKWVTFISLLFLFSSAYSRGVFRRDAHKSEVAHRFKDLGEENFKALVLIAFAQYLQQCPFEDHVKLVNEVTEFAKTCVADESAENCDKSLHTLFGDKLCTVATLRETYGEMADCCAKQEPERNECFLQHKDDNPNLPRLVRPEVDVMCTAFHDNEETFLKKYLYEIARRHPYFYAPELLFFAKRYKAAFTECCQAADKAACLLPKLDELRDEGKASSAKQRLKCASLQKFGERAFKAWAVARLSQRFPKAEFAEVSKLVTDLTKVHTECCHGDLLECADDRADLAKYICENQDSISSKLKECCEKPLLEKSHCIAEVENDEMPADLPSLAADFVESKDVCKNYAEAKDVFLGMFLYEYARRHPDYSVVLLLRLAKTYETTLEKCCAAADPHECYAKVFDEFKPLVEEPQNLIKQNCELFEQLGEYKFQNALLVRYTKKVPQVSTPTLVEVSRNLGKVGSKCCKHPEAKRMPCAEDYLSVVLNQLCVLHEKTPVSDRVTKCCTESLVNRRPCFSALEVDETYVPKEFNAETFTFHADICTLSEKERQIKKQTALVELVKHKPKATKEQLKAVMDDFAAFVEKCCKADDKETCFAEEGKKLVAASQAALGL
Sequence of Alpha-1-acid glycoprotein 1 (P02763 whole entry): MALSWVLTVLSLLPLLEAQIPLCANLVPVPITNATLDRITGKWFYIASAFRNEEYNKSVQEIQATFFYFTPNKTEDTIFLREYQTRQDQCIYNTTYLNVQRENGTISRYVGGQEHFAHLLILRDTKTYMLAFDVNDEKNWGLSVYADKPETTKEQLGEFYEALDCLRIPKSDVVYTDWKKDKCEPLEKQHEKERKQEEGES

Activity [1] [%]	concentration at 5 h [3] [nM]	PB (Albumin) [%]	Emax [4] [%]	EC50 [5] [nM]	PB [6] [%]	Efficacy [7] [%]	Efficacy [8] [%]	Activity [10] [%]	Efficacy [11] [%]	concentration at 5 h [13] [nM]	concentration at 5 h [14] [nM]	Activity [15] [%]	betat1/2(app) [16] [h]	Activity [17] [%]	EC50 [18] [nM]	SMILES	Efficacy (Macaca fascicularis) [%]	fold change (FC) (Cynomolgus monkey [2])	fold change (FC) (Cynomolgus monkey [9])	fold change (FC) (Cynomolgus monkey [12])
140	200															O=S(=O)(c1ccccc1)N(CC(F)(F)F)c1ccc(C(O)(C(F)(F)F)C(F)(F)F)cc1 [T091317]	100	6		
		94.4	12	52	87.6	16	68	85	34	310	85	58	10 to 12	2	3000	CC(C)(O)c1cn(-c2ccc(-c3cc(F)c(CO)c(S(C)(=O)=O)c3)cc2)c(C(C)(C)c2cccc(F)c2Cl)n1	29		10	4
